45 molecules from ChEMBL document CHEMBL1129980, “New non-peptide endothelin-A receptor antagonists: synthesis, biological properties, and structure-activity relationships of 5-(dimethylamino)-N-pyridyl-,-N-pyrimidinyl-,-N-pyridazinyl-, and -N-pyrazinyl-1-naphthalenesulfonamides” (J Med Chem, 1997) can be followed below.

The target in data set [1] is T1, Endothelin-1 receptor (Homo sapiens) (UniProt P25101).
T1 sequence (whole entry): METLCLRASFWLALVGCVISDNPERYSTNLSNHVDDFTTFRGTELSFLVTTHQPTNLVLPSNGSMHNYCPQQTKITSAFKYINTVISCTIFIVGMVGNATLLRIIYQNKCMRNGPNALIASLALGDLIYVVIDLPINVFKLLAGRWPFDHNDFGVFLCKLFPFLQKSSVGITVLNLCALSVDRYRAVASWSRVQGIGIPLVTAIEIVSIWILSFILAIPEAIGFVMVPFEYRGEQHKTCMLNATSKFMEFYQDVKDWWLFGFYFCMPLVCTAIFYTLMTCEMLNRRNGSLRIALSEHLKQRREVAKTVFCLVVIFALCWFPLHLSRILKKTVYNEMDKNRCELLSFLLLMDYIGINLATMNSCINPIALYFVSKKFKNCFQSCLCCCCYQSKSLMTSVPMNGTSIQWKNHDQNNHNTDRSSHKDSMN
Kind of data set: Percent inhibition at 10 uM of displacement of radiolabeled endothelin-1 [125-I]ET-1 from membranes prepared from cloned human Endothelin A receptor expressed in mouse erythroleukemic (MEL) cells. It is filed as cell membranes.

Data set [2] addresses T2, Endothelin-1 receptor (Homo sapiens, UniProt P25101).
T2 sequence (P25101 whole entry): T1 sequence (whole entry)
The data set is described as follows: Inhibition of specific binding of [125-I]ET-1 to human endothelin A receptor.

Data set [3] relates to Rattus norvegicus. Kind of data set: Mean dose ratio(MDR) for inhibition of pressor response 3 hr after oral administration of compound at 10 mg/kg to conscious, normotensive rats. It counts as functional. In short, it runs like this:
(§1)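 Male Alderley Park Wistar rats (220–260 g, n = 6) were catheterized (arterial and venous) under Saffan anesthesia and tested conscious. Cumulative big ET-1 i.v. dose–response curves (0.1–4.0 nmol/kg) were run before and at set times after oral compound. The big ET-1 dose raising mean arterial pressure by 30 mmHg gave the dose-ratio shift, averaged to a mean dose ratio.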

Data set [4] is filed under the species Cavia porcellus. Kind of data set: Antagonism of ET-A induced contractile response in guinea pig portal vein. It is filed as functional. As to conditions: read-out: pA2 (converted). In short, it runs like this: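 A portal vein ring (about 4 mm) from guinea pigs of either sex (>250 g, n = 3–6) was held for isometric recording of circular muscle in oxygenated Krebs (95% O2/5% CO2) at 32 °C. After about 1.5 h equilibration, a cumulative partial big ET-1 curve was run in 3-fold steps up to >100 mg tension.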

The nature of data set [5]: Acidity constant was measured. It is filed as ADME.
Data set [6] has as its system Rattus norvegicus. Kind of data set: Mean dose ratio(MDR) for inhibition of pressor response 5 hr after oral administration of compound at 10 mg/kg to conscious, normotensive rats. It is filed as functional. The procedure, abridged: as §1
For data set [7], the system named is Rattus norvegicus. The data set is described as follows: Mean dose ratio(MDR) for inhibition of pressor response 1 hr after oral administration of compound at 10 mg/kg to conscious, normotensive rats. It is filed as functional. The procedure, abridged: as §1
For data set [8], the system named is Rattus norvegicus. The data set is described as follows: Mean dose ratio(MDR) for inhibition of pressor response 5 min after intravenous administration of compound at 10 mg/kg to pithed rats. It is filed as functional. The procedure, abridged: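 Male Alderley Park Wistar rats (280–320 g, n = 4) were pithed under halothane, with arterial and venous catheters placed. Cumulative big ET-1 dose–response curves (0.1–4.0 nmol/kg) were run before and 5 min after i.v. compound. The big ET-1 dose raising mean arterial pressure by 30 mmHg gave the dose ratio, reported as a mean with 95% confidence limits.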

Data set [9] has as its system Rattus norvegicus. The data set is described as follows: Mean dose ratio(MDR) for inhibition of pressor response 0.5 hr after oral administration of compound at 10 mg/kg to conscious, normotensive rats. It counts as functional. The procedure, abridged: as §1
Data set [10] deals with T2, Endothelin-1 receptor. Kind of data set: Inhibition of specific binding of [125-I] ET-1 to human Endothelin A receptor. In short, it runs like this: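 Membranes from mouse erythroleukemic MEL-C88 cells expressing cloned human ETA were incubated with [125I]ET-1 (30 pM final) and competing ligands for 180 min at 30 °C. Incubation was stopped by filtration through GF/B filters, and bound radioligand was counted by gamma counting. pIC50 was taken from inhibition of specific binding; n is given per compound.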

By inhibition is commonly meant the share of the control response that was lost under treatment. For orientation: IC50 means the concentration at which inhibition is half-maximal. A lower IC50 goes with inhibition by little substance. In general, pKa refers to the negative logarithm of the acid dissociation constant. The low end stands for a stronger acid or weaker base, the high end for a weaker acid or stronger base.

The structures appear in SMILES notation.

In the case of `COc1nc(Br)cnc1NS(=O)(=O)c1cccc2ccccc12`, the inhibition in data set [1] came out at 83%.

In data set [2], `CCOc1ccc(NS(=O)(=O)c2cccc3c(N(C)C)cccc23)nn1` showed a concentration for half-maximal inhibition (IC50) of 3980 nM. For the same molecule, in data set [1], the inhibition came to 64%.

Molecule `CN(C)c1cccc2c(S(=O)(=O)Nc3ccc(C#N)nn3)cccc12` yielded an inhibition in [1] below 30%.

Regarding `CN(C)c1cccc2c(S(=O)(=O)Nc3ncc(Br)cn3)cccc12`, the IC50 in data set [2] was 2000 nM. Also, the inhibition in data set [1] was found to be 80%.

In data set [2], `Cc1cc(NS(=O)(=O)c2cccc3c(N(C)C)cccc23)nnc1Cl` had an IC50 of 5010 nM. In data set [1], this molecule showed an inhibition of 64%.

`Cc1nc(NS(=O)(=O)c2cccc3c(N(C)C)cccc23)ccc1Br`: in data set [2], the IC50 is 10000 nM. In addition, the inhibition in data set [1] was determined as 54%.

In turn, `CCc1nc(Br)cnc1NS(=O)(=O)c1cccc2c(N(C)C)cccc12` had an IC50 in [2] of 2510 nM. This molecule also gave an inhibition in [1] of 68%.

Turning to `CN(C)c1cccc2c(S(=O)(=O)Nc3ncccn3)cccc12`, in data set [1], the inhibition was 54%.

Regarding `Cc1ccc(NS(=O)(=O)c2cccc3c(N(C)C)cccc23)nn1`, the IC50 in data set [2] was 1580 nM. In data set [1], the inhibition was found to be 68%.

For `CN(C)c1cccc2c(S(=O)(=O)Nc3ncc(Br)nc3OCc3ccccc3)cccc12`, in data set [1], the inhibition was below 30%.

In data set [1], `CN(C)c1cccc2c(S(=O)(=O)Nc3cccnc3)cccc12` gave an inhibition below 30%.

In data set [2], `COc1ccc(NS(=O)(=O)c2cccc3c(N(C)C)cccc23)nn1` showed an IC50 of 316 nM. The same molecule yielded an inhibition in [1] of 92%.

Regarding `Cc1cc(Br)cnc1NS(=O)(=O)c1cccc2c(N(C)C)cccc12`, in [2], the IC50 is 316 nM. For the same molecule, the inhibition in data set [1] is 94%.

Turning to `COc1nc(Cl)cnc1NS(=O)(=O)c1cccc2c(N(C)C)cccc12`, the MDR turned out to be 2.54 in [3]; 2.07 in [6]; 4.42 in data set [7]; 8.87 in data set [8]; 3.91 in data set [9]. In [4], the Kb is 63.1 nM. In addition, the pKa in data set [5] is 5. Moreover, in data set [2], the IC50 is 10 nM. The molecule further had an inhibition in [1] of 97%.

Regarding `CCOc1nc(Br)cnc1NS(=O)(=O)c1cccc2c(N(C)C)cccc12`, the IC50 in data set [2] is 501 nM. The same molecule yielded an inhibition in [1] of 92%.

For `COc1nc(C)cnc1NS(=O)(=O)c1cccc2c(N(C)C)cccc12`, the IC50 in [2] was 7.94 nM. Moreover, the inhibition in data set [1] worked out at 98%.

In data set [2], `CCNc1cccc2c(S(=O)(=O)Nc3ncc(Br)nc3OC)cccc12` gave an IC50 of 2.51 nM. The molecule also returned an inhibition in [1] of 95%.

Regarding `CN(C)c1cccc2c(S(=O)(=O)Nc3ccc(Br)nc3)cccc12`, the IC50 in data set [2] is 251 nM. Besides, in data set [1], the inhibition came out at 95%.

With `CN(C)c1cccc2c(S(=O)(=O)Nc3cnc(Br)nc3)cccc12`, the 50% inhibitory concentration (IC50) in data set [2] was 631 nM. In [1], this molecule had an inhibition of 88%.

For the molecule `CCN(C)c1cccc2c(S(=O)(=O)Nc3ncc(Br)nc3OC)cccc12`, the IC50 in data set [10] was 12.6 nM. This molecule gave an inhibition in [1] of 99%.

The molecule `CN(C)c1cccc2c(S(=O)(=O)Nc3ncc(Br)[nH]c3=O)cccc12` had an IC50 in [2] of 5010 nM. That is a single-digit micromolar value.

`CN(C)c1cccc2c(S(=O)(=O)Nc3cnc(Br)cn3)cccc12` had an IC50 in data set [2] of 126 nM. The same molecule displayed an inhibition in [1] of 96%.

In the case of `CN(C)c1cccc2c(S(=O)(=O)Nc3ccc(Br)cc3)cccc12`, the IC50 in data set [2] was 3160 nM. This molecule also showed an inhibition in data set [1] of 72%.

`COc1nc(Br)cnc1NS(=O)(=O)c1cccc2c(N(C)C)cccc12`: the IC50 in data set [2] is 63.1 nM. The molecule also came in with an inhibition in data set [1] of 93%.

Turning to `CN(C)c1cccc2c(S(=O)(=O)Nc3ncc(Cl)cn3)cccc12`, in data set [2], the 50% inhibitory concentration (IC50) was 1580 nM. Moreover, the inhibition in data set [1] was determined as 84%.

In data set [1], `CN(C)c1cccc2c(S(=O)(=O)Nc3ccccn3)cccc12` showed an inhibition below 30%.

In data set [2], `Cc1ccc(NS(=O)(=O)c2cccc3c(N(C)C)cccc23)nc1` showed a 50% inhibitory concentration (IC50) of 1580 nM. In addition, the inhibition in [1] came to 79%.

For the molecule `CN(C)c1cccc2c(S(=O)(=O)Nc3ccc(Br)nn3)cccc12`, the IC50 in data set [2] is 251 nM. In addition, in [1], the inhibition is 95%.

Take `Cc1noc(NS(=O)(=O)c2cccc3c(N(C)C)cccc23)c1C` [BMS-182874]: the MDR in data set [3] is recorded as 2.18; in data set [6], 1.55; in [7] it was 2.28; in data set [8], 2.68; in data set [9], 3.37. The same molecule gave a pKa in data set [5] of 4.5. Further, the inhibition in [1] was found to be 98%.

With `CN(C)c1cccc2c(S(=O)(=O)Nc3ccc(Cl)cn3)cccc12`, in data set [2], the IC50 was 2000 nM. In data set [1], this molecule had an inhibition of 95%.

The molecule `CCCc1nc(Br)cnc1NS(=O)(=O)c1cccc2c(N(C)C)cccc12` came in with an inhibition in [1] below 30%.

The molecule `CN(C)c1cccc2c(S(=O)(=O)Nc3cnccn3)cccc12` had an IC50 in data set [2] of 1000 nM. Besides, the inhibition in data set [1] was 58%.

Consider `CN(C)c1cccc2c(S(=O)(=O)Nc3ccc(Cl)nc3)cccc12`, for which the IC50 in data set [2] was 1260 nM. The same molecule showed an inhibition in data set [1] of 81%.

On to `CN(C)c1cccc2c(S(=O)(=O)Nc3ccc(Cl)cc3)cccc12`, for which, in data set [2], the IC50 was 7940 nM. This molecule also had an inhibition in data set [1] of 30%.

Regarding `CN(C)c1cccc2c(S(=O)(=O)Nc3ncc(Br)nc3C#N)cccc12`, in data set [1], the inhibition was below 30%.

In [2], `CN(C)c1cccc2c(S(=O)(=O)Nc3cnc(Cl)cn3)cccc12` gave an IC50 of 158 nM. In addition, in data set [1], the inhibition was determined as 97%.

Turning to `CN(C)c1cccc2c(S(=O)(=O)Nc3cccnn3)cccc12`, the inhibition in [1] is below 30%.

Take `CN(C)c1cccc2c(S(=O)(=O)Nc3ncc(Br)nc3O)cccc12`: in data set [1], the inhibition was 81%.

In the case of `Cc1cnc(NS(=O)(=O)c2cccc3c(N(C)C)cccc23)cn1`, in [2], the IC50 was 1260 nM. Moreover, the inhibition in data set [1] was found to be 91%.

The molecule `CN(C)c1cccc2c(S(=O)(=O)Nc3ccc(Br)cn3)cccc12` gave an IC50 in data set [2] of 1580 nM. Further, the inhibition in [1] was determined as 91%.

Turning to `Cc1nc(Br)cnc1NS(=O)(=O)c1cccc2c(N(C)C)cccc12`, in [2], the IC50 was 631 nM. Moreover, the inhibition in data set [1] is 96%.

`CNc1cccc2c(S(=O)(=O)Nc3ncc(Br)nc3OC)cccc12`: the IC50 in data set [2] is 15.8 nM. This molecule gave an inhibition in data set [1] of 100%.

On to `CN(C)c1cccc2c(S(=O)(=O)Nc3ccc(Cl)nn3)cccc12`, for which, in [2], the IC50 is 200 nM. The molecule further gave an inhibition in data set [1] of 70%.

`CN(C)c1cccc2c(S(=O)(=O)Nc3ccc(I)cn3)cccc12` had an IC50 in data set [2] of 5010 nM. In data set [1], this molecule gave an inhibition of 84%.

As for `Cc1cc(Cl)nnc1NS(=O)(=O)c1cccc2c(N(C)C)cccc12`, the IC50 in data set [2] is 398 nM. Also, in data set [1], the inhibition was determined as 89%.
